Laboratory results published in ChEMBL document CHEMBL1127859, “Selective inhibition of trypanosomal glyceraldehyde-3-phosphate dehydrogenase by protein structure-based design: toward new drugs for the treatment of sleeping sickness” (J Med Chem, 1994).

How the values were obtained:
[1] = biological target: Glyceraldehyde-3-phosphate dehydrogenase (Homo sapiens, UniProt P04406); assay: Tested for the inhibitory activity against Glycosomal glyceraldehyde 3-phosphate dehydrogenase (gGAPDH) of human erythrocyte
Sequence of Glyceraldehyde-3-phosphate dehydrogenase (P04406 whole entry): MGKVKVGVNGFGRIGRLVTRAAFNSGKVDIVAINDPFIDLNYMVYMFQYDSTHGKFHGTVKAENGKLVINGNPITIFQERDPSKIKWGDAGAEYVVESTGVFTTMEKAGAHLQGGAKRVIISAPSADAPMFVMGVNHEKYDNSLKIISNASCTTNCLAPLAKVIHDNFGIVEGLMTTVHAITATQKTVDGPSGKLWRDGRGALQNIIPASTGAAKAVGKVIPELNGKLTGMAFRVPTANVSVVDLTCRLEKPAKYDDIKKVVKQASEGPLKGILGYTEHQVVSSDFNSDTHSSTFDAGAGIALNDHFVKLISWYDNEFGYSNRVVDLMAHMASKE

[2] = Tested for the inhibitory activity against Glycosomal glyceraldehyde 3-phosphate dehydrogenase (gGAPDH) of Trypanosoma brucei
Procedure, shortened: (§1)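 Recombinant glycosomal GAPDH overexpressed in E. coli and purified. Started with enzyme. Initial rates compared with a 5% DMSO control; NADH absorbance interference checked without enzyme. IC50 from ≥5 concentrations giving 5–80% inhibition.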

[3] = Tested for the inhibitory activity against Glycosomal glyceraldehyde 3-phosphate dehydrogenase (gGAPDH) of Leishmania mexicana; procedure, shortened: as §1
[4] = Tested for the inhibitory activity against Glycosomal glyceraldehyd 3-phosphate dehydrogenase (gGAPDH) of Trypanosoma brucei
Procedure, shortened: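 Recombinant T. brucei gGAPDH expressed in E. coli. Reaction started with enzyme; NADH absorbance read. Activity from initial rates versus a DMSO-only control. IC50 from at least five inhibitor concentrations giving 5–80% inhibition.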

Row | IC50 [1] | IC50 [2] | IC50 [3] | IC50 [4] | Compound
1 | 10 mM | 10 mM | – | – | Nc1ncnc2c1nc(-c1ccccc1)n2[C@@H]1O[C@H](CO)[C@@H](O)[C@H]1O
2 | > 10 mM | 6 mM | 3.3 mM | – | Nc1ncnc2c1ncn2[C@@H]1O[C@H](CO)[C@@H](O)[C@H]1NC(=O)c1ccccc1
3 | > 10 mM | 5 mM | 2.4 mM | – | Nc1ncnc2c1ncn2[C@@H]1O[C@H](CO)[C@@H](O)[C@H]1NC(=O)c1cccs1
4 | > 10 mM | 2.2 mM | 0.3 mM | – | COc1cccc(C(=O)N[C@@H]2[C@H](O)[C@@H](CO)O[C@H]2n2cnc3c(N)ncnc32)c1
5 | 1.3 mM | – | 0.5 mM | 0.6 mM | Nc1ncnc2c1nc(-c1cccs1)n2[C@@H]1O[C@H](CO)C(O)[C@H]1O (single isomer, unassigned)
6 | > 10 mM | 8 mM | 6 mM | – | Cc1nc(N)c2ncn([C@@H]3O[C@H](CO)[C@@H](O)[C@H]3O)c2n1 [2-METHYLADENOSINE]
7 | 35 mM | 100 mM | 50 mM | – | Nc1ncnc2c1ncn2[C@@H]1O[C@H](CO)[C@@H](O)[C@H]1O [ADENOSINE]
